Where two headings read alike, the source gives them in different places.
Assays:
HEK 293 cells = test: CellTiter-Glo cytotoxicity qHTS, HEK 293; format: cell-based, human; conditions: for cell killing of HEK 293 compared with cancer cell line KB-3–1 (in words): pan-active outliers, 12 dose-point confirmation; for cell killing of HEK 293 cells (in words): 48 hr; for EC50: read-out: EC50 HEK 293
Summary of the method: (§1)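 HEK 293 (250 cells/well) or NIH 3T3 (400 cells/well) are seeded in 5 μL. Dosing: annotated library 8-pt (0.6 nM–46 μM) or 11-pt (0.8 nM–46 μM); diversity library 4-pt, mostly 115, 58, 12 and 2.3 μM; cherry-picks confirmed over 12 points, 0.3 nM–46 μM final. Incubate 48 hr at 37 °C, then read CellTiter-Glo luminescence after 10 min. Normalize to DMSO and 9.2 μM bortezomib; EC50 from a four-parameter logistic fit.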

NIH 3T3 cells = test: CellTiter-Glo cytotoxicity qHTS, NIH 3T3; format: cell-based, murine; conditions: for cell killing of NIH 3T3 compared with cancer cell line KB-3–1 (in words): pan-active outliers, 12 dose-point confirmation; for cell killing of NIH 3T3 cells (in words): 48 hr; for EC50: read-out: EC50 NIH 3T3
Summary of the method: as §1

KB 3–1 cells = test: CellTiter-Glo cytotoxicity qHTS, KB 3-1; format: cell-based, human; conditions: for cell killing of KB 3–1 cells (in words): 48 hr; for EC50: read-out: EC50 KB 3–1
Summary of the method: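 HeLa-derived KB 3–1 cells are seeded at 500 cells/well in 5 μL. Annotated library is tested 8-pt (0.6 nM–46 μM, 1:5) or 11-pt (0.8 nM–46 μM, 1:3); cherry-picks are retested 12-pt, 0.3 nM–46 μM final. Incubate 48 hr at 37 °C, then read CellTiter-Glo luminescence after 10 min at room temperature. Normalize to DMSO and 9.2 μM bortezomib; EC50 from a four-parameter logistic fit.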

CRL-7250 cells = test: CellTiter-Glo cytotoxicity qHTS, CRL-7250; format: cell-based, human; conditions: for cell killing of CRL-7250 cells (in words): CellTiter-Glo, 48 hr
Summary of the method: (§2)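 CRL-7250 (primary) or HaCat cells are seeded at 500 cells/well in 5 μL medium. Test compound is pin-transferred as an 8-pt series (0.6 nM–46 μM, 1:5) or an 11-pt series (0.8 nM–46 μM, 1:3). Incubate 48 hr at 37 °C and 85% humidity. Add CellTiter-Glo and read luminescence after 10 min at room temperature. Normalize to DMSO (0%) and 9.2 μM bortezomib (−100%); EC50 comes from a four-parameter logistic fit.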

HaCat cells = test: CellTiter-Glo cytotoxicity qHTS, HaCat; format: cell-based, human
Summary of the method: as §2

HEK293 cells = test: Bright-field microscopy of treated cells; format: cell-based, human; conditions: 48 hr, at concentrations suggested to be cytotoxic by CTG dose-response data
[1] = target: T1, CTG engineered firefly luciferase (Photuris pensylvanica, UniProt Q27757); test: CellTiter-Glo luciferase counter-assay; format: biochemical; conditions: read-out: EC50 CTG Luciferase; cell-free media with CTG and ATP added as substrate
T1 sequence (Q27757 1-545): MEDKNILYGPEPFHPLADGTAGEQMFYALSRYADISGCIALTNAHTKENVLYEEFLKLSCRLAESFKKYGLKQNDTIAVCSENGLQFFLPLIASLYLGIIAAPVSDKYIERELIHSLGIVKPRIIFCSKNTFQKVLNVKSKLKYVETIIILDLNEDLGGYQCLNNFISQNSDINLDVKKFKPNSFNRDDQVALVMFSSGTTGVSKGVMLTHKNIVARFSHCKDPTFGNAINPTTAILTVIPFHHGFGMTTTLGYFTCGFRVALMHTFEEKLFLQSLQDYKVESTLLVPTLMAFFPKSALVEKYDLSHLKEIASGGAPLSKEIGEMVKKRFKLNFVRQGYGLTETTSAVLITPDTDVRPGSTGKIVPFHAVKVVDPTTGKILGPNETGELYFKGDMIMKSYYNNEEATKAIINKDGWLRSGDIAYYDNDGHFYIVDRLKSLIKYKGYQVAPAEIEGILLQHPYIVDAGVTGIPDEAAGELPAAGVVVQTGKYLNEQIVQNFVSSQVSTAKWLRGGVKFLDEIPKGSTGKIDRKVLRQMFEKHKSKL

[2] = target: Photinus pyralis luciferase (Photinus pyralis, UniProt P08659); test: Firefly luciferase inhibition assay; format: biochemical; conditions: read-out: EC50 Luciferase; 10 nM Photinus pyralis luciferase, 10 μM ATP, 10 μM D-Luciferin
Chain of Photinus pyralis luciferase (P08659 whole entry): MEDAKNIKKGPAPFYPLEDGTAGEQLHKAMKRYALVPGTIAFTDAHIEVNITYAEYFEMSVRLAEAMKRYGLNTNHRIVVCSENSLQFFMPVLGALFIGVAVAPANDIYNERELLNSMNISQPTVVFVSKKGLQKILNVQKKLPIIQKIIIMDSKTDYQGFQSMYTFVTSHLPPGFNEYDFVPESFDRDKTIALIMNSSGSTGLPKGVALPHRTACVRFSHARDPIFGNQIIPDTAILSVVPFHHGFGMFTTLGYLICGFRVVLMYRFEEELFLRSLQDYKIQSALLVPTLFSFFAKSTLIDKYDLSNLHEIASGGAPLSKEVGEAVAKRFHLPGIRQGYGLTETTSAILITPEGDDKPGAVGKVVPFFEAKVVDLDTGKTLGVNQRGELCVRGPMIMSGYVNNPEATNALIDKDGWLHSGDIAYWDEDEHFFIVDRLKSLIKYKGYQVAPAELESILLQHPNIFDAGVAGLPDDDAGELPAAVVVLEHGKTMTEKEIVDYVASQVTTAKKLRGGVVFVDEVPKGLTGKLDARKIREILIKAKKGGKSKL

[3] = CellTiter-Glo, 48 hr incubation

Cc1nn2c(c1-c1ccccc1-c1ccccc1)N(CC1CC1)CCC2 [NCGC00420435]
cell killing of HEK 293 compared with cancer cell line KB-3–1 (in words) (HEK 293 cells): greater cell killing | cell killing of NIH 3T3 compared with cancer cell line KB-3–1 (in words) (NIH 3T3 cells): greater cell killing

COc1ncc2cc(C(=O)Nc3cc(C(=O)NCc4cccc(Cl)c4)ccc3Cl)c(=O)[nH]c2n1 [TC-S7004]
cell killing of KB 3–1 cells (in words) (KB 3–1 cells; CellTiter-Glo): complete killing | EC50 (KB 3–1 cells; [3]): 3200 nM | cell killing of CRL-7250 cells (in words) (CRL-7250 cells): no effect | cell killing of HaCat cells (in words) (HaCat cells; CellTiter-Glo, 48 hr): no effect | cell killing of HEK 293 cells (in words) (HEK 293 cells; CellTiter-Glo): no effect | cell killing of NIH 3T3 cells (in words) (NIH 3T3 cells; CellTiter-Glo): no effect

O=C(Nc1ccccc1)OC[C@H]1C[C@@H]2CCN1C[C@@H]2c1cc(C2CCCC2)nc(-c2ccncc2)n1 [NCGC00421344]
potency in HEK 293 cell relative to the other two cell lines (NIH 3T3, KB 3–1) (HEK 293 cells; CellTiter-Glo EC50 comparison): > 10 fold

O=C(c1ccc(Cl)cc1)N1CCOCC2(CN(Cc3cc(F)cc(F)c3)C2)C1 [NCGC00419015]
EC50 (KB 3–1 cells; [3]): 640 nM | EC50 (HEK 293 cells; [3]): 510 nM | EC50 (NIH 3T3 cells; [3]): 720 nM

COc1cccc(-c2ncc3c(n2)OCCN(c2ccccc2)C3=O)c1 [NCGC00413522]
cell growth by bright-field microscopy (HEK293 cells): unaffected cell growth | EC50 [1]: 26600 nM | EC50 [2]: 890 nM

CC(C)C[C@H](NC(=O)[C@@H](NC(=O)c1cccc(-c2ccccc2)n1)[C@@H](C)O)B(O)O [delanzomib]
EC50 (KB 3–1 cells; Homo sapiens, KB 3-1, 48 h): 186 nM | EC50 (CRL-7250 cells; Homo sapiens, 48 h, read-out: EC50 CRL-7250): 205 nM | EC50 (HaCat cells; Homo sapiens, HaCaT, 48 h, read-out: EC50 HaCat): 326 nM | EC50 (HEK 293 cells; Homo sapiens, HEK293, 48 h): 148 nM | EC50 (NIH 3T3 cells; Mus musculus, NIH3T3, 48 h): 82 nM

Cc1nn2c(c1-c1ccccc1-c1ccccc1)N(Cc1ccc(O)cc1)CCC2 [NCGC00420512]
cell killing of HEK 293 compared with cancer cell line KB-3–1 (in words) (HEK 293 cells): greater cell killing | cell killing of NIH 3T3 compared with cancer cell line KB-3–1 (in words) (NIH 3T3 cells): greater cell killing

Cc1nn2c(c1-c1ccccc1Oc1ccccc1)N(Cc1ccccc1O)CCC2 [NCGC00420455]
cell killing of HEK 293 compared with cancer cell line KB-3–1 (in words) (HEK 293 cells): greater cell killing | cell killing of NIH 3T3 compared with cancer cell line KB-3–1 (in words) (NIH 3T3 cells): greater cell killing

c1cc(-c2cnn3cc(-c4ccc(N5CCNCC5)cc4)cnc23)c2cccnc2c1 [LDN-212854]
cell killing of KB 3–1 cells (in words) (KB 3–1 cells; CellTiter-Glo): complete killing | EC50 (KB 3–1 cells; [3]): 4100 nM | cell killing of CRL-7250 cells (in words) (CRL-7250 cells): no effect | cell killing of HEK 293 cells (in words) (HEK 293 cells; CellTiter-Glo): partial killing | EC50 (HEK 293 cells; [3]): 16400 nM | cell killing of NIH 3T3 cells (in words) (NIH 3T3 cells; CellTiter-Glo): no effect

O=C1c2cnc(-c3cc4ccccc4o3)nc2OCCN1c1ccccc1 [NCGC00413607]
cell growth by bright-field microscopy (HEK293 cells): unaffected cell growth | EC50 [1]: 7300 nM | EC50 [2]: 80 nM

Reference: PMC10791069 (SLAS discovery : advancing life sciences R & D, 2019)
